Reference: ChEMBL document CHEMBL1156620, “Structure-activity relationship studies on a novel class of antiproliferative agents derived from Lavendustin A. Part I: Ring A modifications” (Bioorg Med Chem, 2008)

Key:
HaCaT [1] = assay: Antiproliferative activity against human HaCaT cells after 3 days by sulforhodamine B assay; format: functional, cell-based; conditions: 72 h
In short: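 HaCaT keratinocytes kept in DMEM with 5% FCS, trypsinized and seeded at 4000 cells/0.2 mL/well in 96-well plates. Medium swapped after 24 h for fresh medium with graded compound concentrations. Proliferation read by sulforhodamine B colorimetry after 3 days. IC50 taken as the average of at least two independent measurements.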

HaCaT [2] = assay: Antimitotic activity against human HaCaT cells assessed as mitotic index at 100 uM after 20 hrs; format: functional
In short: (§1)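 HaCaT cells grown in DMEM with 5% FCS, seeded in chamber slides at 24000 cells/0.4 ml/well. After 24 h, medium replaced with fresh medium containing the stated compound concentration, then 20 h incubation. Cells fixed in 90% acetone for 5 min at room temperature. DNA stained with DAPI (0.5 μg/ml, 1 h, RT). Metaphase-arrested cells scored by fluorescence microscopy, at least 300 cells per concentration. Mitotic index = 100% × mitotic/total cells.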

HaCaT [3] = assay: Antimitotic activity against human HaCaT cells assessed as mitotic index at 1 uM after 20 hrs; format: functional; in short: as §1
HaCaT [4] = assay: Antimitotic activity against human HaCaT cells assessed as mitotic index at 0.2 uM after 20 hrs; format: functional; in short: as §1
Tubulin = Tubulin (Sus scrofa, UniProt P02554+P02550); assay: Inhibition of pig brain tubulin polymerization
In short: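 Pig brain tubulin purified by three warm/cold assembly cycles in 1 M monosodium glutamate pH 6.6 with 1 mM GTP. Compound (DMSO, 4% v/v final) preincubated with tubulin 15 min at 30 °C in 0.8 M glutamate pH 6.6 without GTP. Samples then chilled, given GTP, and shifted from 0 °C to 30 °C. Turbidity read at 350 nm. IC50 is 50% inhibition of polymerization extent at 20 min, by linear interpolation.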

Tubulin (Sus scrofa) = Tubulin (Sus scrofa) (UniProt P02554+P02550); assay: Binding affinity to pig brain tubulin at 10 uM after 15 mins relative to control
Sequence of Tubulin (Sus scrofa) (P02550 whole entry, looked up): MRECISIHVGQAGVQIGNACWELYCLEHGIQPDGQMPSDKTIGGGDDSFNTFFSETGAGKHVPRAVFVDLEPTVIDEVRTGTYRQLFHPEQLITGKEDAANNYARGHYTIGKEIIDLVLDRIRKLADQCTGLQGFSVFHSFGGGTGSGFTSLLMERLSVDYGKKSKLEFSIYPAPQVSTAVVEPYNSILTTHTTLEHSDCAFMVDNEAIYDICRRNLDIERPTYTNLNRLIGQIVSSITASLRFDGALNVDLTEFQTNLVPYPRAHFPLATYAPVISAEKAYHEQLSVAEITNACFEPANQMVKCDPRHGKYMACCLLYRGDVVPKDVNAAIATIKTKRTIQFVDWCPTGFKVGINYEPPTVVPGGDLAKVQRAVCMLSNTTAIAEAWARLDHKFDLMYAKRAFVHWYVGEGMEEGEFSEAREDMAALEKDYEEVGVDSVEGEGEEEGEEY
Sequence of Tubulin (Sus scrofa) (P02554 whole entry, looked up): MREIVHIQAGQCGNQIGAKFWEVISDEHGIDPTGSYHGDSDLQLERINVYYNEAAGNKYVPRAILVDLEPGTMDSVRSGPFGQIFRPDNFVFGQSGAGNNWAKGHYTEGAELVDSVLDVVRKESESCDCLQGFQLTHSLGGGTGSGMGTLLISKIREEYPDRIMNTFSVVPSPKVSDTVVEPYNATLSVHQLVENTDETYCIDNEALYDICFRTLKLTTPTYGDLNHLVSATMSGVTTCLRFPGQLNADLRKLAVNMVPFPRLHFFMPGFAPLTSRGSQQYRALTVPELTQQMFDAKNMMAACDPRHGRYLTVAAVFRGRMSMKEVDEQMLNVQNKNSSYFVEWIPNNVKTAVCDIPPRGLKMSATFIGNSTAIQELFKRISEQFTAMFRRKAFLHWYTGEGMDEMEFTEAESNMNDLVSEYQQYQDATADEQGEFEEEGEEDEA

HaCaT [5] = assay: Antimitotic activity against human HaCaT cells assessed as mitotic index at 20 uM after 20 hrs; format: functional; in short: as §1
HaCaT [6] = assay: Antimitotic activity against human HaCaT cells assessed as mitotic index at 10 uM after 20 hrs; format: functional; in short: as §1
HaCaT [7] = assay: Antimitotic activity against human HaCaT cells assessed as mitotic index at 0.5 uM after 20 hrs; format: functional; in short: as §1
HaCaT [8] = assay: Antimitotic activity against human HaCaT cells assessed as mitotic index at 2.5 uM after 20 hrs; format: functional; in short: as §1
HaCaT [9] = assay: Antimitotic activity against human HaCaT cells assessed as mitotic index at 2 uM after 20 hrs; format: functional; in short: as §1
HaCaT [10] = assay: Antimitotic activity against human HaCaT cells assessed as mitotic index at 0.4 uM after 20 hrs; format: functional; in short: as §1
HaCaT [11] = assay: Antimitotic activity against human HaCaT cells assessed as mitotic index at 50 uM after 20 hrs; format: functional; in short: as §1
HaCaT [12] = assay: Antimitotic activity against human HaCaT cells assessed as mitotic index at 3 uM after 20 hrs; format: functional; in short: as §1
HaCaT [13] = assay: Antimitotic activity against human HaCaT cells assessed as mitotic index at 30 uM after 20 hrs; format: functional; in short: as §1
HaCaT [14] = assay: Antimitotic activity against human HaCaT cells assessed as mitotic index at 1.5 uM after 20 hrs; format: functional; in short: as §1

SMILES: COC(=O)c1cc(CCc2cccc(OC)c2OC)ccc1O
- IC50 (HaCaT [1]): 33 µM
- Activity (HaCaT [2]): 3.7%

SMILES: COC(=O)c1cc(CCc2cc(OC)ccc2Br)ccc1O
- Activity (HaCaT [3]): 20%
- IC50 (HaCaT [1]): 0.21 µM

SMILES: COC(=O)c1cc(CCc2cc(OC)ccc2OC)ccc1O
- IC50 (HaCaT [1]): 0.047 µM
- Activity (HaCaT [4]): 36%
- IC50 (Tubulin): 1 µM
- Activity (Tubulin (Sus scrofa)): 43%

SMILES: COC(=O)c1cc(CCc2cc(O)ccc2OC)ccc1O
- IC50 (HaCaT [1]): 8.7 µM
- Activity (HaCaT [5]): 57%

SMILES: COC(=O)c1cc(CCc2cc(OC)c(OC)c(OC)c2)ccc1O
- IC50 (HaCaT [1]): 3.5 µM
- Activity (HaCaT [6]): 18%

SMILES: CCOc1ccc(OC)c(CCc2ccc(O)c(C(=O)OC)c2)c1
- IC50 (HaCaT [1]): 0.54 µM
- Activity (HaCaT [7]): 31%

SMILES: COC(=O)c1cc(CCc2cc(SC)ccc2OC)ccc1O
- IC50 (HaCaT [1]): 0.86 µM
- Activity (HaCaT [8]): 37%

SMILES: CCc1ccc(CC)c(CCc2ccc(O)c(C(=O)OC)c2)c1
- Activity (HaCaT [9]): 30%
- IC50 (HaCaT [1]): 0.65 µM

SMILES: CCc1ccc(OC)cc1CCc1ccc(O)c(C(=O)OC)c1
- IC50 (HaCaT [1]): 0.13 µM
- Activity (HaCaT [10]): 47%

SMILES: COC(=O)c1cc(CCc2cc(OC)ccc2O)ccc1O
- Activity (HaCaT [9]): 27%
- IC50 (HaCaT [1]): 1.1 µM

SMILES: COC(=O)c1cc(CCc2ccc3c(c2)OCO3)ccc1O
- IC50 (HaCaT [1]): 36 µM
- Activity (HaCaT [2]): 2.9%

SMILES: COC(=O)c1cc(CCc2cc(O)ccc2O)ccc1O
- IC50 (HaCaT [1]): 21 µM
- Activity (HaCaT [11]): 2.2%

SMILES: COC(=O)c1cc(CCc2cc(OC)c(C(C)(C)C)cc2C(C)=O)ccc1O
- IC50 (HaCaT [1]): 8.2 µM
- Activity (HaCaT [2]): 4.4%

SMILES: CCOc1ccc(OCC)c(CCc2ccc(O)c(C(=O)OC)c2)c1
- IC50 (HaCaT [1]): 0.38 µM
- Activity (HaCaT [12]): 20%

SMILES: COC(=O)c1cc(CCc2cc(N(C)C)ccc2OC)ccc1O
- IC50 (HaCaT [1]): 0.92 µM
- Activity (HaCaT [8]): 28%

SMILES: COC(=O)c1cc(CCc2ccc(OC)cc2OC)ccc1O
- IC50 (HaCaT [1]): 19 µM
- Activity (HaCaT [2]): 7.2%

SMILES: COC(=O)c1cc(CCc2cc(OC(C)=O)ccc2OC(C)=O)ccc1O
- IC50 (HaCaT [1]): 24 µM

SMILES: COC(=O)c1cc(CCc2cc(Cl)ccc2OC)ccc1O
- IC50 (HaCaT [1]): 6.9 µM
- Activity (HaCaT [13]): 27%

SMILES: COC(=O)c1cc(CCc2c(OC)ccc(OC)c2OC)ccc1O
- IC50 (HaCaT [1]): 3.5 µM
- Activity (HaCaT [6]): 25%

SMILES: CCc1ccc(OC)c(CCc2ccc(O)c(C(=O)OC)c2)c1
- Activity (HaCaT [3]): 44%
- IC50 (HaCaT [1]): 0.43 µM

SMILES: CCc1cccc(OC)c1CCc1ccc(O)c(C(=O)OC)c1
- Activity (HaCaT [3]): 50%
- IC50 (HaCaT [1]): 0.2 µM

SMILES: COC(=O)c1cc(CCc2cc(C(C)=O)ccc2OC)ccc1O
- Activity (HaCaT [9]): 26%
- IC50 (HaCaT [1]): 0.66 µM

SMILES: CCOc1ccc(OC)cc1CCc1ccc(O)c(C(=O)OC)c1
- IC50 (HaCaT [1]): 0.12 µM
- Activity (HaCaT [4]): 38%

SMILES: COC(=O)c1cc(CCc2cc(OC)ccc2N(C)C)ccc1O
- IC50 (HaCaT [1]): 0.65 µM
- Activity (HaCaT [12]): 42%

SMILES: COC(=O)c1cc(CCc2cccc(OC)c2)ccc1O
- IC50 (HaCaT [1]): 37 µM
- Activity (HaCaT [2]): 36%

SMILES: COC(=O)c1cc(CCc2c(OC)cccc2OC)ccc1O
- IC50 (HaCaT [1]): 0.11 µM
- Activity (HaCaT [10]): 24%

SMILES: COC(=O)c1cc(CCc2ccccc2OC)ccc1O
- IC50 (HaCaT [1]): 20 µM
- Activity (HaCaT [13]): 16%

SMILES: COC(=O)c1cc(CCc2cc(OC)ccc2C(C)=O)ccc1O
- IC50 (HaCaT [1]): 0.041 µM
- Activity (HaCaT [14]): 46%
